Laboratory results reported in ChEMBL document CHEMBL1146632, “Styrylheterocycles: a novel class of inhibitors on lipopolysaccharide-Induced nitric oxide production” (Bioorg Med Chem Lett, 2003).

Key:
[1] = test system: RAW264.7; experiment: Inhibitory activity against nitric oxide production in lipopolysaccharide-activated mouse macrophage RAW264.7 cells; type: functional, cell-based
Method in brief: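 RAW264.7 cells in phenol-red-free DMEM with 10% FBS were plated at 8×10⁵ cells/mL and grown 24 h. The medium was then renewed, and cells were exposed to LPS with or without test sample for 20 h. Nitrite in the medium, taken as the NO indicator, was measured in triplicate with Griess reagent (0.1% naphthylethylenediamine, 1% sulfanilamide, 5% H₃PO₄). Inhibition was calculated as % of the vehicle-treated control, and IC₅₀ was taken from dose-response curves.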

[2] = test system: RAW264.7; experiment: Inhibitory activity of the compound against nitric oxide production in lipopolysaccharide-activated mouse macrophage RAW264.7 cells

Compound | IC50 [1] | IC50 [2]
COc1cc(/C=C\c2cccs2)cc(OC)c1 | > 50 µM | 
COc1cc(/C=C\c2ccoc2)cc(OC)c1OC | 6.6 µM | 
COc1cc(/C=C/c2cccs2)cc(OC)c1 | > 50 µM | 
COc1cc(/C=C/c2ccoc2)cc(OC)c1OC | 9.5 µM | 

Continued, values first:

IC50 [1] | IC50 [2] | Compound
5.6 µM |  | COc1cc(/C=C\c2ccsc2)cc(OC)c1OC
> 50 µM |  | COc1ccc(/C=C/c2cccs2)cc1
5.9 µM |  | COc1cc(/C=C/c2ccco2)cc(OC)c1OC
 | 7.8 µM | COc1cc(/C=C/c2ccsc2)cc(OC)c1OC
5.3 µM |  | COc1cc(/C=C/c2cccs2)cc(OC)c1OC
> 50 µM |  | COc1ccc(/C=C\c2cccs2)cc1
15.9 µM |  | Oc1ccc(/C=C/c2cc(O)cc(O)c2)cc1 [RESVERATROL]
